Inhibition and Activity data for 1 molecule are collected here from ChEMBL document CHEMBL5370658, “Development of First-in-Class Dual Sirt2/HDAC6 Inhibitors as Molecular Tools for Dual Inhibition of Tubulin Deacetylation” (J Med Chem, 2023).

Activity calls are given as the source filed them. No cut-off for these calls is given here.

Test [1] has as its target T1, Polyamine deacetylase HDAC10 (Homo sapiens) (UniProt Q969S8).
T1 sequence (whole entry): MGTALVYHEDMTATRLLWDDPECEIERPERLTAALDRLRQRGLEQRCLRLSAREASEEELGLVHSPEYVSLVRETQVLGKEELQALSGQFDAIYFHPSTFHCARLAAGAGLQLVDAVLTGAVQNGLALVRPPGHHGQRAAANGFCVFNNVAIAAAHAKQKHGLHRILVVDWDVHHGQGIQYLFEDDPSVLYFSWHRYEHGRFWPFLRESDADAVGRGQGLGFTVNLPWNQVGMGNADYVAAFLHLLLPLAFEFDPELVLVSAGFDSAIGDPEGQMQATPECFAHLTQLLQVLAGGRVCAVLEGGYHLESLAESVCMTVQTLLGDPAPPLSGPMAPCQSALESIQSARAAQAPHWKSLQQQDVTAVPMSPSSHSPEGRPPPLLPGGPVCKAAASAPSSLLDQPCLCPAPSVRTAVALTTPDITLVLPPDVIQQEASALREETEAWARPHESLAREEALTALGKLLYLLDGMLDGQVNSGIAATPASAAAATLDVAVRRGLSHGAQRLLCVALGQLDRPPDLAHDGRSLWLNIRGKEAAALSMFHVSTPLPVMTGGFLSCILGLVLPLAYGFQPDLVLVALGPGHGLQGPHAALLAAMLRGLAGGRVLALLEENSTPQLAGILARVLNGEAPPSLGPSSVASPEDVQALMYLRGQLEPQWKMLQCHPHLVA
Briefly: Inhibition of HDAC10 (unknown origin) using Abz-SRGGK(STFA)FRR-NH2 as substrate at 6 to 20000 nM preincubated for 5 mins followed by substrate addition and measured every 30 secs for 30 mins by continuous fluorescence based assay. The settings on record: dose 6-20000 nM, time 35.0 min. In a few lines:
(§1)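 Continuous fluorescence assay in 20 mM HEPES pH 7.4, 140 mM NaCl, 10 mM KCl, 1 mM TCEP, 0.2 mg/mL BSA, 3% DMSO final. Enzyme (HDAC4 5 nM, HDAC5 10 nM, HDAC7 5 nM, HDAC9 20 nM) preincubated with inhibitor at room temperature. HDAC10 (5 nM) instead in 20 mM HEPES pH 7.4, 0.5 mg/mL BSA. Initial slope used as activity.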

For test [2], the target named is Histone deacetylase 5 (Homo sapiens) (UniProt Q9UQL6). Briefly: Inhibition of HDAC5 (unknown origin) using Abz-SRGGK(STFA)FRR-NH2 as substrate at 6 to 20000 nM preincubated for 5 mins followed by substrate addition and measured every 30 secs for 30 mins by continuous fluorescence based assay. The settings on record: dose 6-20000 nM, time 35.0 min. A digest of the protocol:
as §1

In another test the test system is HGC-27. Briefly: Cytotoxicity against human HGC-27 cells assessed as reduction in cell viability incubated for 72 hrs by MTS assay. It is filed as functional, cell-based. A digest of the protocol:
(§2)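 Cell viability EC50 from at least two independent experiments, each run in triplicate. Results are compared by t-test.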
(Tetrazolium assays rely on reduction of a dye to a coloured formazan, in cell work by metabolically active cells.)

Test [3] deals with Histone deacetylase 1/2/3 (Homo sapiens) (UniProt Q13547+O15379+Q92769). The test is described as follows: Inhibition of HDAC1/2/3 in human MCF7 cells assessed as increase in histone H3 acetylation at 10 to 20 uM incubated for 24 hrs by Western blot analysis. It is filed as cell-based. To be noted: dose 10-20 µM. Background: Immunoblotting shows a protein as a band on a membrane.

Test [4] has as its target NAD-dependent protein deacylase sirtuin-6 (Homo sapiens) (UniProt Q8N6T7). The test is described as follows: Inhibition of Sirt6 (unknown origin) using Ac-EALPKK(Myr)Y(NO2)GG-NH2 as substrate at 20 to 500 uM preincubated for 5 mins followed by enzyme addition and measured after 1 hr by RP-HPLC analysis. To be noted: dose 20-500 µM, time 65.0 min. A digest of the protocol:
(§3)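 Discontinuous HPLC assay, 120 µL in 20 mM Tris pH 7.8, 150 mM NaCl, 5 mM MgCl2, 0.2 mg/mL BSA, 5% DMSO. Inhibitor preincubated at 37 °C with NAD+ (1 mM) and substrate (Sirt5 5 µM; Sirt6 20 µM). Started with enzyme (Sirt5 100 nM; Sirt6 500 nM). Quenched with TFA/ACN. Sirt5 read by A220, Sirt6 by A360 (nitrotyrosine). Performed once in duplicates; IC50 by nonlinear regression.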

The test system of a further test is MCF7. Briefly: Cytotoxicity against human MCF7 cells assessed as reduction in cell viability incubated for 72 hrs by MTT assay. It is filed as functional, cell-based. A digest of the protocol: as §2
The next test concerns W1 Ovarian cancer cell. Briefly: Cytotoxicity against human W1 Ovarian cancer cells assessed as reduction in cell viability incubated for 72 hrs by MTT assay. It is filed as functional, cell-based. In a few lines:
as §2

In test [5] the target is NAD-dependent protein deacylase sirtuin-5, mitochondrial (Homo sapiens) (UniProt Q9NXA8). Briefly: Inhibition of Sirt5 (unknown origin) using Bz-GVLK(Succ)EYGV-NH2 as substrate at 20 to 500 uM preincubated for 5 mins followed by enzyme addition and measured after 5 mins by RP-HPLC analysis. The settings on record: dose 20-500 µM, time 10.0 min. In a few lines:
as §3

A further test relates to PC-3M-luc. Briefly: Cytotoxicity against human PC-3M-luc cells assessed as reduction in cell viability incubated for 72 hrs by MTS assay. It is filed as functional, cell-based. A digest of the protocol:
as §2

NAD-dependent protein deacylase sirtuin-5, mitochondrial (Homo sapiens), sequence (Q9NXA8 37-310 limits assumed): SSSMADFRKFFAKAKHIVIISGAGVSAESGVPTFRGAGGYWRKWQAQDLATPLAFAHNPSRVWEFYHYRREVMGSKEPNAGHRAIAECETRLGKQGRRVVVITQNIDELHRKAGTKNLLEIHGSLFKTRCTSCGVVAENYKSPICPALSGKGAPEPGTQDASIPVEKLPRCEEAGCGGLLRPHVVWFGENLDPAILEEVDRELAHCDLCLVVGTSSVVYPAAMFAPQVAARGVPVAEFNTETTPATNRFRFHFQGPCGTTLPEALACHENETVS
NAD-dependent protein deacylase sirtuin-6 (Homo sapiens), sequence (Q8N6T7 whole entry): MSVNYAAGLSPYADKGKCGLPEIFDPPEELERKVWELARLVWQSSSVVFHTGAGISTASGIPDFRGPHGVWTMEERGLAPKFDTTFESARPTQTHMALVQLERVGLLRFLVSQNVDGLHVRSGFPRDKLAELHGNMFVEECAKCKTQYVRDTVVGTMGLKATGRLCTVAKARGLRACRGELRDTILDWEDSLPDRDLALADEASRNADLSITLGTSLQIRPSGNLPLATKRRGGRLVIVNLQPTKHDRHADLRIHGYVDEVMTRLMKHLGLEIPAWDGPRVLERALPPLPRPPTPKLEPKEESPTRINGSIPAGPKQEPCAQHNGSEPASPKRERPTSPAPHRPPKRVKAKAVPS
Histone deacetylase 5 (Homo sapiens), sequence (Q9UQL6 whole entry): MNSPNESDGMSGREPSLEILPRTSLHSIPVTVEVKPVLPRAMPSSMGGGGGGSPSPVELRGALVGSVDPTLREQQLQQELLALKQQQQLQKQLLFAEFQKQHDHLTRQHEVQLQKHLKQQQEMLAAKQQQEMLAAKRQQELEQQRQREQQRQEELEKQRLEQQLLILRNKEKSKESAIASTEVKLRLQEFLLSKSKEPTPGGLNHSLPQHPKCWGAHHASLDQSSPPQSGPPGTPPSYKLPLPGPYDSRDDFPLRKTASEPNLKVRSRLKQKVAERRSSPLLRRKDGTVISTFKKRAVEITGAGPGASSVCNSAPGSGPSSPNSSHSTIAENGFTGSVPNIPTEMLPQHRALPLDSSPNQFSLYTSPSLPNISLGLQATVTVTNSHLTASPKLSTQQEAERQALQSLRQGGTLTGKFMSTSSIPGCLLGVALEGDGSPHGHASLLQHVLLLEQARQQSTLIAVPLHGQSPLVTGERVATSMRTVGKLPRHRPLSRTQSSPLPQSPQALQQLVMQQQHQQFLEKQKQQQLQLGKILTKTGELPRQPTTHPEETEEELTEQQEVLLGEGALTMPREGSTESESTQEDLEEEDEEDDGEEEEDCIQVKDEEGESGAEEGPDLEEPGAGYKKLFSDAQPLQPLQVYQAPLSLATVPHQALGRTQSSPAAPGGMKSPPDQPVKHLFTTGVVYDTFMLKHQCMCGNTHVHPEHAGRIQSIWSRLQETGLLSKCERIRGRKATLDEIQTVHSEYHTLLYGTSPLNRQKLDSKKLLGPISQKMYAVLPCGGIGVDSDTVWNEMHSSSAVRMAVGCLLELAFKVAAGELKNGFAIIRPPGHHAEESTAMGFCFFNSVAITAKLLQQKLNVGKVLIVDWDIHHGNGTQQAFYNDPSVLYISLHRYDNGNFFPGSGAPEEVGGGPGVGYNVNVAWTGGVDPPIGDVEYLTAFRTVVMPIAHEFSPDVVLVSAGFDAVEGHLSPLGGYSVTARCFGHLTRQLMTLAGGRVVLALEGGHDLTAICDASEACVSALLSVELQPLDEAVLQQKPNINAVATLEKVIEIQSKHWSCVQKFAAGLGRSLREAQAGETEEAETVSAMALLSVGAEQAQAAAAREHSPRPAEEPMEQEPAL

On to `CCCCN(Cc1ccc(C(=O)NO)cc1)C(=O)CCCCn1cc(COc2cccc(Cc3cnc(NC(=O)CSc4nc(C)cc(C)n4)s3)c2)nn1`, for which the inhibition entry in test [1], in test [2], in test [3], in test [4] and in [5] was “inactive” throughout. In addition, the result with HGC-27, with MCF7, in the test on W1 Ovarian cancer cell and in the test on PC-3M-luc was Active.
